Key:
Format in all cases: functional
[1] = Growth inhibition of human […] cells after 48 hrs by sulforhodamine B assay
Summary of the method: (§1)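 NCI 60-cell-line panel. Cells are grown in RPMI1640 with 5% fetal calf serum and 2 mM L-glutamine, seeded at a density set by growth characteristics, and preincubated 24 h. Compound is tested at a minimum of five concentrations at 10-fold dilution, with 48 h continuous exposure. Viability is read by sulforhodamine B protein assay. GI50, TGI and LC50 come from dose-response curves.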

SR = experiment: Growth inhibition of human SR cells after 48 hrs by sulforhodamine B assay
Summary of the method: (§2)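 NCI 60-cell-line panel (nine cancer types), with cells grown in RPMI1640 plus 5% fetal calf serum and 2 mM L-glutamine. Cells are seeded at a density that depends on the line and preincubated 24 h. Compounds are then applied at a minimum of five 10-fold dilutions over a 5-log range with 48 h continuous exposure. Viability is read by SRB protein assay, and GI50 is derived from dose-response curves in units of 10^-5 M.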

A549 = experiment: Growth inhibition of human A549 cells after 48 hrs by sulforhodamine B assay; details: A549, 48 h; summary of the method: as §1
EKVX = experiment: Growth inhibition of human EKVX cells after 48 hrs by sulforhodamine B assay; summary of the method: as §1
HOP-62 = experiment: Growth inhibition of human HOP62 cells after 48 hrs by sulforhodamine B assay; details: HOP-62, 48 h; summary of the method: as §1
NCI-H226 = experiment: Growth inhibition of human NCI-H226 cells after 48 hrs by sulforhodamine B assay; details: NCI-H226, 48 h; summary of the method: as §1
NCI-H23 = experiment: Growth inhibition of human NCI-H23 cells after 48 hrs by sulforhodamine B assay; details: NCI-H23, 48 h; summary of the method: as §1
NCI-H460 = experiment: Growth inhibition of human NCI-H460 cells after 48 hrs by sulforhodamine B assay; details: NCI-H460, 48 h; summary of the method: as §1
COLO 205 = experiment: Growth inhibition of human COLO205 cells after 48 hrs by sulforhodamine B assay; details: COLO 205, 48 h; summary of the method: as §1
HCC 2998 = experiment: Growth inhibition of human HCC2998 cells after 48 hrs by sulforhodamine B assay; details: HCC 2998, 48 h; summary of the method: as §1
HCT-15 = experiment: Growth inhibition of human HCT15 cells after 48 hrs by sulforhodamine B assay; details: HCT-15, 48 h; summary of the method: as §1
SW-620 = experiment: Growth inhibition of human SW620 cells after 48 hrs by sulforhodamine B assay; details: SW-620, 48 h; summary of the method: as §2
SF-295 = experiment: Growth inhibition of human SF295 cells after 48 hrs by sulforhodamine B assay; details: SF-295, 48 h; summary of the method: as §1
SF-539 = experiment: Growth inhibition of human SF539 cells after 48 hrs by sulforhodamine B assay; details: SF-539, 48 h; summary of the method: as §1
SNB-75 = experiment: Growth inhibition of human SNB75 cells after 48 hrs by sulforhodamine B assay; details: SNB-75, 48 h; summary of the method: as §2
U-251 = experiment: Growth inhibition of human U251 cells after 48 hrs by sulforhodamine B assay; details: U-251, 48 h; summary of the method: as §2
LOX IMVI = experiment: Growth inhibition of human LOXIMVI cells after 48 hrs by sulforhodamine B assay; summary of the method: as §1
SK-MEL-2 = experiment: Growth inhibition of human SK-MEL-2 cells after 48 hrs by sulforhodamine B assay; details: SK-MEL-2, 48 h; summary of the method: as §1
SK-MEL-5 = experiment: Growth inhibition of human SK-MEL-5 cells after 48 hrs by sulforhodamine B assay; details: SK-MEL-5, 48 h; summary of the method: as §1
UACC-62 = experiment: Growth inhibition of human UACC62 cells after 48 hrs by sulforhodamine B assay; details: UACC-62, 48 h; summary of the method: as §2
OVCAR-5 = experiment: Growth inhibition of human OVCAR5 cells after 48 hrs by sulforhodamine B assay; details: OVCAR-5, 48 h; summary of the method: as §1
SK-OV-3 = experiment: Growth inhibition of human SKOV3 cells after 48 hrs by sulforhodamine B assay; details: SK-OV-3, 48 h; summary of the method: as §1
A498 = experiment: Growth inhibition of human A498 cells after 48 hrs by sulforhodamine B assay; details: A498, 48 h; summary of the method: as §1
SN12C = experiment: Growth inhibition of human SN12C cells after 48 hrs by sulforhodamine B assay; summary of the method: as §1
TK-10 = experiment: Growth inhibition of human TK10 cells after 48 hrs by sulforhodamine B assay; details: TK-10, 48 h; summary of the method: as §2
MCF7 = experiment: Antiproliferative activity against human MCF7 cells assessed as cell growth at 100 uM after 48 hrs by alamar blue assay; details: MCF7, 48 h, read-out: Activity
Summary of the method: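 NCI three-cell-line primary screen. Cells are seeded and preincubated in microtiter plates. Compound is added at a single 10^-4 M concentration and cultures are incubated 48 h. The end-point is read with alamar blue. Results are given as percent growth relative to untreated control cells.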

CCRF-CEM = experiment: Growth inhibition of human CCRF-CEM cells after 48 hrs by sulforhodamine B assay; summary of the method: as §1
UO-31 = experiment: Growth inhibition of human UO31 cells after 48 hrs by sulforhodamine B assay; details: UO-31, 48 h; summary of the method: as §2
PC-3 = experiment: Growth inhibition of human PC3 cells after 48 hrs by sulforhodamine B assay; details: PC-3, 48 h; summary of the method: as §1
NCI/ADR-RES = experiment: Growth inhibition of human NCI/ADR-RES cells after 48 hrs by sulforhodamine B assay; summary of the method: as §1
BT-549 = experiment: Growth inhibition of human BT549 cells after 48 hrs by sulforhodamine B assay; details: BT-549, 48 h; summary of the method: as §1
[2] = read-out: LC50 (the source's name)

COc1ccc(/C=N/c2nc3[nH]nc(C)n3c(=O)c2S(=O)(=O)NN2C(=O)C(CN3CCN(C)CC3)SC2c2cccs2)cc1 (configuration not stated)
GI50 [1]: 2.56 µM
TGI [1]: 8.21 µM
CC50 [1, 2]: > 100 µM
GI50 (SR): 0.79 µM
LC50 (concentration killing 50% of cells) (SR): 13.1 µM
TGI (SR): 3.03 µM
GI50 (A549): 3.65 µM
TGI (A549): > 100 µM
GI50 (EKVX): 39.7 µM
TGI (EKVX): > 100 µM
GI50 (HOP-62): 1.7 µM
LC50 (HOP-62): > 100 µM
TGI (HOP-62): > 100 µM
GI50 (NCI-H226): 11.8 µM
LC50 (concentration killing 50% of cells) (NCI-H226): > 100 µM
TGI (NCI-H226): > 100 µM
GI50 (NCI-H23): 1.16 µM
TGI (NCI-H23): 9.11 µM
GI50 (NCI-H460): 8.2 µM
TGI (NCI-H460): > 100 µM
GI50 (COLO 205): 5.29 µM
TGI (COLO 205): 21 µM
GI50 (HCC 2998): 1.34 µM
LC50 (HCC 2998): > 100 µM
TGI (HCC 2998): 16.8 µM
GI50 (HCT-15): 0.65 µM
TGI (HCT-15): > 100 µM
GI50 (SW-620): 1.38 µM
GI50 (SF-295): 1.02 µM
LC50 (concentration killing 50% of cells) (SF-295): > 100 µM
TGI (SF-295): > 100 µM
GI50 (SF-539): 1.77 µM
LC50 (SF-539): > 100 µM
TGI (SF-539): 5.58 µM
GI50 (SNB-75): 2.01 µM
TGI (SNB-75): > 100 µM
GI50 (U-251): 2.51 µM
LC50 (U-251): > 100 µM
TGI (U-251): > 100 µM
GI50 (LOX IMVI): 2.16 µM
TGI (LOX IMVI): > 100 µM
GI50 (SK-MEL-2): 5.55 µM
LC50 (concentration killing 50% of cells) (SK-MEL-2): > 100 µM
TGI (SK-MEL-2): > 100 µM
GI50 (SK-MEL-5): 0.72 µM
TGI (SK-MEL-5): 7.11 µM
CC50 (SK-MEL-5; [2]): > 100 µM
GI50 (UACC-62): 1.47 µM
TGI (UACC-62): > 100 µM
CC50 (UACC-62; [2]): > 100 µM
GI50 (OVCAR-5): 8.31 µM
LC50 (concentration causing 50% net cell kill) (OVCAR-5): > 100 µM
TGI (OVCAR-5): > 100 µM
GI50 (SK-OV-3): 5.12 µM
TGI (SK-OV-3): > 100 µM
GI50 (A498): 0.5 µM
LC50 (concentration giving 50% net cell kill) (A498): > 100 µM
TGI (A498): 3.2 µM
GI50 (SN12C): 4.68 µM
LC50 (SN12C): > 100 µM
TGI (SN12C): > 100 µM
GI50 (TK-10): 5.9 µM
LC50 (TK-10): > 100 µM
TGI (TK-10): > 100 µM
growth at 100 µM (MCF7): 46%
GI50 (CCRF-CEM): 3.52 µM
TGI (CCRF-CEM): 16.1 µM
GI50 (UO-31): 5.36 µM
LC50 (UO-31): > 100 µM
TGI (UO-31): > 100 µM
GI50 (PC-3): 2.89 µM
LC50 (concentration killing 50% of cells) (PC-3): > 100 µM
TGI (PC-3): 40 µM
GI50 (NCI/ADR-RES): 1.5 µM
TGI (NCI/ADR-RES): 6.98 µM
GI50 (BT-549): 11.3 µM
TGI (BT-549): > 100 µM
